Measurements from different studies.
Lines come from different studies, so protocols differ.
Action: inhibitor
PARP2: Poly [ADP-ribose] polymerase 2 (PARP2, Homo sapiens, UniProt Q9UGN5)
CDK2: Cyclin-dependent kinase 2 (CDK2, Homo sapiens, UniProt P24941)

SMILES	target	test	conditions	IC50
Cc1cccc(Cn2nnc3c4ccc(F)cc4c(=O)[nH]c32)c1	PARP2	enzyme activity		> 10000 nM
Cn1cc(C2=C(c3cn(CCCSC(=N)N)c4ccccc34)C(=O)NC2=O)c2ccccc21	Mitogen-activated protein kinase kinase kinase kinase 1 (MAP4K1, Homo sapiens, UniProt Q92918)	enzyme activity		54.4 nM
CN(C)CCNC(=O)c1ccc(-c2nc3ccc4[nH]ncc4c3c3c2CC(C)(C)CC3)cc1	CDK2	enzyme activity		145 nM
CC(=O)C(=O)N(CC(C)C)NC(=O)[C@H](Cc1ccccc1)NC(=O)[C@H](CC(C)C)NC(=O)[C@H](CCc1ccccc1)NC(=O)OCc1ccccc1	Cathepsin B (CTSB, Homo sapiens, UniProt P07858)	enzyme activity, fluorescence	pH 6	31500 nM
CCCCCn1nnc2c3ccc(F)cc3c(=O)[nH]c21	PARP2	enzyme activity		> 10000 nM
CC(=O)N1C(=O)NC(C)=C(C(=O)OCc2ccccc2)C1c1cccc([N+](=O)[O-])c1 (racemic)	Voltage-dependent L-type calcium channel subunit alpha-1C (Cacna1c, Rattus norvegicus, UniProt P22002)	ion current, patch clamp		2600 nM
Cc1n[nH]c2ccc3nc(-c4ccc(C(=O)NCCN(C)C)cc4F)c4c(c3c12)CCCC4	CDK2	enzyme activity		80 nM
Cc1ccc(Cn2nnc3c4ccc(F)cc4c(=O)[nH]c32)cc1	PARP2	enzyme activity		> 10000 nM
CN(C)CCNC(=O)c1ccc(-c2nc3ccc4[nH]ncc4c3c3c2CCCCC3)cn1	CDK2	enzyme activity		210 nM
CCNc1ccc(C(N)=O)cn1	Nicotinamide N-methyltransferase (NNMT, Homo sapiens, UniProt P40261)	enzyme activity in cells		> 31600 nM
Cc1n[nH]c2ccc3nc(-c4ccc(C(=O)NCCN(C)C)cc4)c4c(c3c12)CCC(F)(F)C4	CDK2	enzyme activity		594 nM
COc1ccc2c(=O)[nH]c3c(nnn3Cc3ccc(C)cc3)c2c1	PARP2	enzyme activity, fluorescence		> 10000 nM
